The source of these data is paper PMC2212161 (The Journal of Experimental Medicine, 1998).

Where two headings read alike, the source gives them in different places.

Experiment [1] concerns NuMA. The following applies: Fas-stimulated Jurkat cells; cited from earlier work.
Experiment [2] relates to Fas-stimulated Jurkat cells. The experiment can be described thus: PS externalization. In kind it is cell-based, human. Particulars: Fas stimulation 4 h, Fig. 9 B; for PS externalization (increase in annexin V binding): inhibitor 100 μM pretreated 1 h. The procedure, abridged: (§1)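 Jurkat cells (5 × 10⁵) were pretreated 1 h with inhibitor, then stimulated with anti-Fas for 4 h. Cells were mesh-filtered and analysed at once by flow cytometry.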

The test system of experiment [3] is Fas-stimulated Jurkat cells. The experiment can be described thus: Flow cytometric analysis of DNA fragmentation. Type of experiment: cell-based, human. The following applies: anti-Fas mAb 4 h, Fig. 7 B. An outline of the steps:
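Jurkat cells were pretreated with inhibitor, then given anti-Fas mAb for 4 h. Cells (10⁶) were fixed in 70% ethanol for 2 h on ice, washed in PBS, and treated with 10 μg/ml RNase A for 30 min at 37°C. They were stained with 50 μg/ml propidium iodide for 30 min on ice in the dark, and PI (log scale) was recorded against forward scatter by flow cytometry.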
In general terms: In flow cytometry, cells or beads pass a laser one at a time.

Experiment [4] has as its system PAK2. The experiment is described as follows: Immunoblotting for PAK2 cleavage in Fas-stimulated Jurkat cells. Particulars: Fig. 5 D. Type of experiment: cell-based, human. The procedure, abridged:
(§2)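 Jurkat cells were preincubated with inhibitor, then Fas-stimulated. Whole-cell extracts were made by boiling pellets 3 min in SDS sample buffer (50 mM Tris-HCl pH 6.8, 15% sucrose, 3% SDS). Gels were 5% SDS-PAGE for NuMA (rabbit polyclonal r240-C) and 10% for PARP (mAb C-2-10) and PAK2 (rabbit anti-ste20-subdomain VI). Proteins were blotted to nitrocellulose and cleavage fragments immunodetected.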

For experiment [5], the system named is pro–caspase-7. The experiment can be described thus: Processing of pro–caspase-7 in Fas-stimulated Jurkat cells. Type of experiment: cell-based, human. Particulars: inhibitor 100 μM; same blot reprobed with anti–caspase-7 Ab; Fig. 1 B. The procedure, abridged:
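The affinity-labeling blot from Jurkat cells (inhibitor preincubation 1 h, anti-Fas CH-11 100 ng/ml, 4 h, serum-free RPMI-1640) was reprobed with anti-caspase-7 antibody to follow pro-caspase-7 processing.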

In experiment [6] the test system is F20/caspase-3-p20. In kind it is cell-based, human.
Experiment [7] concerns F22/caspase-7. The experiment can be described thus: Cell-free caspase activation in Jurkat extracts triggered by caspase-8: F22. In kind it is biochemical, human.
Experiment [8] concerns F22/caspase-7. Type of experiment: cell-based, human.
Experiment [9] deals with F19/caspase-6. The experiment can be described thus: Cell-free caspase activation in Jurkat extracts triggered by caspase-8: F19. In kind it is biochemical, human.
Experiment [10] relates to Fas-stimulated Jurkat cells. The experiment can be described thus: Apoptotic body formation. In kind it is cell-based, human. The following applies: for Appearance of the cell population with the lowest FSC: flow cytometry; for Apoptotic body formation: phase contrast microscopy, Fig. 8. The procedure, abridged: (§3)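 Jurkat cells were preincubated 1 h at 37°C with inhibitor or 1% DMSO, then stimulated with anti-Fas mAb for 4 h. Cell size was read as forward scatter in flow cytometry, from PhiPhiLux-loaded or PI-stained cells. Reference was the lower FSC border of normally growing cells. Cell shape and apoptotic bodies were viewed by phase contrast microscopy.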

In experiment [11] the test system is NuMA. The experiment can be described thus: Immunoblotting for NuMA cleavage in Fas-stimulated Jurkat cells. In kind it is cell-based, human. The following applies: Fig. 5 B. An outline of the steps:
as §2
(Immunoblotting shows a protein as a band on a membrane.)

Experiment [12] has as its system PARP. The experiment can be described thus: Immunoblotting for PARP cleavage in Fas-stimulated Jurkat cells. In kind it is cell-based, human. The following applies: Fig. 5 C. The procedure, abridged:
as §2

Experiment [13] relates to F17/caspase-3-p17. In kind it is cell-based, human.
Experiment [14] deals with F17/caspase-3-p17. The experiment can be described thus: Cell-free caspase activation in Jurkat extracts triggered by caspase-8: F17. Type of experiment: biochemical, human.
Experiment [15] relates to F20/caspase-3-p20. The experiment can be described thus: Cell-free caspase activation in Jurkat extracts triggered by caspase-8: F20. The following applies: inhibitor 10 nM added before caspase-8; data not shown. Type of experiment: biochemical, human.
For experiment [16], the system named is Fas-stimulated Jurkat cells. The experiment can be described thus: Mitochondrial PT. Particulars: Fas stimulation 4 h, Fig. 9 B. Type of experiment: cell-based, human. An outline of the steps: as §1
Experiment [17] relates to active caspases in Fas-stimulated Jurkat cells. Type of experiment: cell-based, human. Particulars: inhibitor 100 μM, preincubated 1 h; anti-Fas mAb 4 h; Fig. 1 A.
The test system of experiment [18] is Fas-stimulated Jurkat cells. The experiment is described as follows: Shrinkage of cytoplasm / cell size. In kind it is cell-based, human. The following applies: for Fas-induced shrinkage of cells: phase contrast microscopy, Fig. 8; for Shrinkage of cytoplasm / decrease in cell size (FSC): Figs. 3 B and 7 B. An outline of the steps: as §3
Experiment [19] deals with Fas-stimulated Jurkat cells. The experiment is described as follows: Nuclear morphological changes. Type of experiment: cell-based, human. Particulars: inhibitor 100 μM preincubated 1 h 37°C; anti-Fas mAb 4 h; DAPI; Fig. 6. An outline of the steps: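 Jurkat cells were preincubated 1 h at 37°C with inhibitor (1, 10 or 100 μM) or 1% DMSO, then stimulated with anti-Fas mAb for 4 h; unstimulated cells were kept 4 h as control. Cells were fixed with 1% glutaraldehyde, stained with 2 μg/ml DAPI, and scored microscopically for chromatin condensation, nuclear shrinkage and fragmentation.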

The test system of experiment [20] is F19/caspase-6. The following applies: cited from earlier work.
In experiment [21] the test system is F19/caspase-6. Type of experiment: cell-based, human. Particulars: inhibitor 10–100 μM preincubated before Fas receptor cross-linking; Fig. 2 C.
In experiment [22] the test system is caspase activity in Fas-stimulated Jurkat cells. The experiment is described as follows: Flow cytometric analysis of intracellular caspase activity with PhiPhiLux-G2D2. In kind it is cell-based, human. The following applies: inhibitor 100 μM alone without Fas stimulation; data not shown.
The test system of experiment [23] is active caspases in Jurkat cytoplasmic extracts. In kind it is biochemical, human. Particulars: inhibitor 10 μM; Fig. 2 A.
In experiment [24] the test system is F20/caspase-3-p20. The following applies: cited from earlier work.
Experiment [25] relates to Caspase-8. The experiment can be described thus: Sensitivity of caspase-8 to DMQD-CHO. Type of experiment: biochemical. Particulars: data not shown.
In experiment [26] the test system is KB epidermal carcinoma cells. Particulars: inhibitor 50 μM; cited from earlier work.
Where [27] appears, read: inhibitor 10 μM, preincubated 1 h, anti-Fas mAb 4 h, Fig. 1 A.
The mark [28] stands for this setting: inhibitor 10 nM added before caspase-8, data not shown.
Where [29] appears, read: inhibitor 100 μM pretreated 1 h.
Where [30] appears, read: inhibitor 100 μM, flow cytometry.
The mark [31] stands for this setting: inhibitor 10–100 μM preincubated before Fas receptor cross-linking, Fig. 2 C.

Turning to “benzyloxycarbonyl-Val-Ala-Asp(OMe)-fluoromethylketone [zVAD-fmk]”, the NuMA cleavage result in experiment [1] is reported as “blocked”.
Regarding acetyl-Val-Ileu-Asp-aldehyde [VEID-CHO], the PS externalization entry in experiment [2] (inhibitor 10 μM pretreated 1 h) is on record as “Neither PT nor PS externalization were affected”. Further, the “PS externalization (increase in annexin V binding)” value in experiment [2] is recorded as “markedly inhibited”. For the same substance, the values for the DNA fragmentation result in [3] (inhibitor 100 μM) and in experiment [3] (inhibitor up to 10 μM) were “suppresses both” and “did not prevent”, respectively. Besides, the “Cleavage of PAK2” value in experiment [4] (inhibitor up to 10 μM) is “failed to affect”. For the same substance, the “Processing of pro–caspase-7” value in experiment [5] is “blocked”. The “Labeling of F20/caspase-3-p20” value in experiment [6] (setting [27]) is given as “unaffected”. The “Activation of caspase-7 in cell-free activation” value in experiment [7] (setting [28]) is “minimal effects”. In [8] (setting [27]), the “Labeling of F22/caspase-7” value is listed as “unaffected”. The “Activity of caspase-6 in cell-free activation” value in experiment [9] (setting [28]) was “selectively blocked”. In addition, the “Appearance of the cell population with the lowest FSC” value in experiment [10] (inhibitor 10 μM, Fig. 7 B) is “had no effect”. In addition, the Apoptotic body formation entry in [10] (inhibitor up to 10 μM) is “did not prevent”. For the same substance, the “Proteolysis yielding the 180-kD NuMA fragments” value in experiment [11] (inhibitor 1 μM) is reported as “not affected”. Besides, the “180-kD NuMA fragment” value in experiment [11] (inhibitor 10 μM) is “moderate decrease”. In [11] (inhibitor 1–10 μM), the “Production of the 160-kD NuMA fragment” value is on record as “suppressed”. In addition, the PARP cleavage result in experiment [12] (inhibitor 1 μM) is on record as “did not affect”; in experiment [12] (inhibitor 10 μM) it was “Partial blockade”; in experiment [12] (inhibitor 100 μM), “markedly suppressed”. The “Labeling of F17/caspase-3-p17” value in experiment [13] (setting [27]) is on record as “Suppression”. In addition, the “Activation of caspase-3-p17 in cell-free activation” value in [14] (setting [28]) is on record as “minimal effects”. In addition, the “Activation of caspase-3-p20 in cell-free activation” value in [15] is reported as “minimal effects”. In addition, the “Mitochondrial PT” value in experiment [16] (inhibitor 10 μM pretreated 1 h) is recorded as “Neither PT nor PS externalization were affected”; in [16] (setting [29]), “markedly inhibited”. Further, in experiment [17], the “Caspase labeling (all)” value was “loss of all caspase labeling”. Also, in [18] (inhibitor 10 μM, flow cytometry, Fig. 7 B), the “Cell size (FSC)” value is “had no effect”. Further, the “Fas-induced shrinkage of cells” value in experiment [18] (inhibitor 10 μM) was “Neither 100 μM DMQD-CHO (Fig. 8 h) nor 10 μM VEID-CHO (Fig. 8 d) affected”; in experiment [18] (inhibitor 100 μM), “completely blocked”. Moreover, the “Shrinkage of cytoplasm / decrease in cell size (FSC)” value in experiment [18] (setting [30]) is recorded as “markedly suppressed”.
Regarding Ac-DMQD-aldehyde [DMQD-CHO], in experiment [2], the “PS externalization (increase in annexin V binding)” value is listed as “suppressed”. In addition, the DNA fragmentation entry in experiment [3] (inhibitor 100 μM) is recorded as “completely inhibited”. The “Cleavage of PAK2” value in experiment [4] (inhibitor 100 μM) was “suppressed”. Moreover, the Nuclear morphological changes result in experiment [19] is on record as “completely blocked”. Moreover, the “Concentration required to block activity of caspase-6 relative to caspase-7” value in [20] (higher for caspase-6) is recorded as approximately 10 fold. Further, the “Activity of F19/caspase-6” value in experiment [20] (inhibitor even at 100 μM) is listed as “insensitive”. Moreover, the “Labeling of F20/caspase-3-p20” value in experiment [6] (setting [31]) is recorded as “suppressed”. Moreover, the “Labeling of F22/caspase-7” value in experiment [7] (inhibitor up to 5 μM, Fig. 2 A) is given as “unhindered”. Also, the “Activation of caspase-7 (time course)” value in experiment [8] (inhibitor 100 μM preincubated 1 h, Fig. 2 D) is “uninterrupted”. In experiment [8] (inhibitor up to 100 μM, Fig. 2 C), the “Labeling of F22” value is “persisted”. For the same substance, in experiment [9] (preincubation before addition of caspase-8, Fig. 2 A), the “Concentration preventing appearance of F19/caspase-6” value was in the range of 1 to 2 µM. Moreover, in experiment [10] (inhibitor 100 μM, Figs. 3 B and 7 B), the “Appearance of the cell population with the lowest FSC” value is on record as “suppressed”. Further, in [10] (inhibitor 100 μM), the Apoptotic body formation entry is “formed no apoptotic bodies”. Besides, in [11] (inhibitor 100 μM), the “Generation of the 160-kD NuMA fragment” value is on record as “blocked” and the “Generation of the 180-kD NuMA fragment” value is recorded as “blocked”. For the same substance, the PARP cleavage result in [12] (inhibitor 100 μM) was “only weakly inhibited”. The “Labeling of F17/caspase-3-p17” value in experiment [13] (setting [31]) is listed as “suppressed”. For the same substance, the “Labeling of F17/caspase-3-p17” value in experiment [14] (inhibitor 1–2 μM, Jurkat extract preincubated, caspase-8, 4 h 37°C, Fig. 2 A) is given as “suppressed”. The “Appearance of F19/caspase-6” value in experiment [21] is reported as “blocked”. Moreover, the “Increase in PhiPhiLux-G2D2 fluorescence or cell shrinkage” value in [22] is “did not induce”. In [23], the “Caspase labeling (all)” value is on record as “loss of all labeling”. Besides, the “Mitochondrial PT” value in [16] (setting [29]) is on record as “not affected”. Besides, the “Shrinkage of cytoplasm / decrease in cell size (FSC)” value in experiment [18] (setting [30]) is listed as “proceeded to a significant degree”. Also, the “Fas-induced shrinkage of cells” value in experiment [18] (inhibitor 100 μM) is listed as “Neither 100 μM DMQD-CHO (Fig. 8 h) nor 10 μM VEID-CHO (Fig. 8 d) affected”. Also, the “Concentrations previously shown to block the activity of F20/caspase-3-p20” value in experiment [24] is 1 to 2 µM. Further, the “Sensitivity of caspase-8” value in experiment [25] is “relatively insensitive”.
In the case of DEVD-CHO, the NuMA cleavage result in experiment [1] is “blocked”.
For the substance “benzyloxycarbonyl-Asp-Glu-Val-Asp(OMe)-fluoromethylketone [zDEVD-FK]”, the “Fas-induced chromatin condensation and apoptotic body formation” value in experiment [26] is recorded as “abolished”.
